Out of some 2,900 compounds screened, about 1,900 (66%) were called active.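 How the source made its calls: active means mean inhibition across replicates above the hit cutoff set in the primary screen (cut at about 8.5% in these data); inactive means the rest.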 The set was probably picked from earlier hits. Not all results are given here.
Molecular target: Disintegrin and metalloproteinase domain-containing protein 17 (Homo sapiens) (UniProt P78536)
Assay: ADAM17 inhibitors, hit retest, confirmation, biochemical, QFRET peptide cleavage (AID 743257);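 further: 0% = DMSO wells and 100% = marimastat wells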
Conditions: recombinant ADAM17, EDANS/DABCYL QFRET peptide cleavage; at 6.95 µM; stronger effect = higher value
In short: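 Assay system – human ADAM17 enzyme, FRET peptide cleavage · Read-out – percent inhibition · Schedule – 30 min preincubation, 3 h reaction · Buffer or medium – 50 mM HEPES buffer, pH 7.5, with 0.01% Brij · Controls – DMSO wells and 1 µM marimastat wells as references · Measured by – fluorescence at ex 359 nm, em 460 nm · Dosing – 6.95 µM compound, single dose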

Disintegrin and metalloproteinase domain-containing protein 17 (Homo sapiens), sequence (P78536 215-824 limits assumed): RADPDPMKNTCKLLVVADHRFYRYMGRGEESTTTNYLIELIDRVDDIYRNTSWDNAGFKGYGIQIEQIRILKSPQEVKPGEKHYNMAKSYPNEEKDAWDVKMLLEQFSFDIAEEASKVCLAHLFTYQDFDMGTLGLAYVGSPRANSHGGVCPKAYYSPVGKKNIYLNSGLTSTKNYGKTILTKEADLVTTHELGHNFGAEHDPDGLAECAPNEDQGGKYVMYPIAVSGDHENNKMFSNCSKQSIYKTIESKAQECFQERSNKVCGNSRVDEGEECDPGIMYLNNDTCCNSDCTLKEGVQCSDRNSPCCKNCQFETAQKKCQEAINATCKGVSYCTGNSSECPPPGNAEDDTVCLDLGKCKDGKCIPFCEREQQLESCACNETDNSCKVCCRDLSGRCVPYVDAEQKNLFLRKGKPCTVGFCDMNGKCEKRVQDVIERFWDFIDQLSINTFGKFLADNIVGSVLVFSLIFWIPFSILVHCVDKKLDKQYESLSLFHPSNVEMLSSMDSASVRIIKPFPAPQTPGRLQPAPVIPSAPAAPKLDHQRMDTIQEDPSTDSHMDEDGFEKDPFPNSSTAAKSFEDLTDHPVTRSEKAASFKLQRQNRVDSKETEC

inhibition, active:
C=CCC[C@@H](Cc1ccc(F)cc1)C(=O)O[C@H](CNC(=O)[C@H](CC=C)CC(=O)N(CCO)Cc1ccccc1)c1ccccc1 21.7%
O=C(CSc1nc(Nc2ccccc2)nc(N2CCOCC2)n1)Nc1cc(Cl)ccc1O 18.7%
O=C(C[C@H]1C(=O)N(c2ccc(F)c(F)c2)C[C@@H]1Cc1ccccc1)Nc1ccccc1 14.1%
Cc1ccc(C(=O)Nc2ccc(C)c(S(=O)(=O)N(C)C)c2)s1 10.8%
Cc1ccc(OCCOCCOc2ccc(Br)cc2/C=N\NC(=O)c2ccncc2)cc1 16.2%
O=C(c1ccccc1)N1CCN(c2ccc([N+](=O)[O-])c(NCc3ccco3)c2)CC1 9.37%
COc1ccc(S(=O)(=O)Nc2ccc(O)c(Sc3nc4ccccc4s3)c2)cc1 10.7%
Cc1ccc(C)c(NC(=S)NNC(=S)Nc2ccc(C(C)C)cc2)c1 17.9%
O=C1[C@H]2[C@@H](c3ccc(C(F)(F)F)cc3)N[C@]3(CCCN(Cc4ccc(Br)cc4)C3=O)[C@H]2C(=O)N1Cc1ccccc1 19.6%
CCOc1ccc(-n2c(SCC(=O)Nc3cc(C)c(NC(=O)c4ccccc4)cc3OC)nnc2-c2cccs2)cc1 14.6%
COc1ccc(Cn2cc(CN3CCS(=O)(=O)N(Cc4ccc(-c5cccc(Cl)c5)cc4)C(C)C3=O)nn2)cc1 (stereo not given) 11.2%
Cn1nc(C(F)(F)F)c2cc(NC(=O)OCC(C)(C)C)sc21 10.8%
O=C(Nn1c(SCc2ccc([N+](=O)[O-])cc2)nc2ccccc2c1=O)c1ccc(F)cc1 16.4%
CC(=O)Nc1ccc(S(=O)(=O)Oc2ccc(Br)cc2C(=S)N2CCOCC2)cc1 9.82%
FC(F)(F)Oc1ccccc1C(c1nnnn1C1CCCCC1)N1CCN(C/C=C/c2ccccc2)CC1 (stereo not given) 10.2%
S=C(NCc1ccc(Cl)cc1)NC12CC3CC(CC(C3)C1)C2 11.1%
COc1ccc(S(=O)(=O)N2CCCCC2)cc1Br 10.9%
CC(C)Oc1cc(F)ccc1-c1cc(C(=O)Nc2cccc(Cl)c2)[nH]n1 14.6%
N#C/C(=C/c1ccc(N2CCCCC2)o1)C(=O)NCCc1c[nH]c2ccccc12 10.2%
CC(C)(C)OC(=O)N1CCC(NC(=O)c2[nH]cnc2C(=O)N[C@@H](Cc2ccccc2)C(=O)OCc2ccccc2)CC1 22.4%

inhibition, inactive:
Cc1cc(C)cc(NC(=S)NCCc2c[nH]c3ccccc23)c1 8.25%
CN(C(=O)c1cccc(NC(=O)Cc2cccc([N+](=O)[O-])c2)c1)C1CCCCC1 8.38%
CCOc1ccc(N2C(=O)CC(N(CCc3ccc(OC)c(OC)c3)C(=S)Nc3ccccc3)C2=O)cc1 (stereo not given) 2.05%
CN(C)c1ccc(NC(=O)NC2CCCCN(Cc3ccc(Cl)cc3)C2=O)cc1 (stereo not given) 3.4%
O=C(CSc1nnc(Nc2ccccc2)s1)Nc1cccnc1Cl 4.72%
Cc1ccccc1C(=O)Nc1ccccc1Sc1ccccc1 8.42%
COc1ccc(C(CNC(=O)c2cc(S(=O)(=O)Nc3cccc(C)c3)ccc2C)N2CCCC2)cc1 (stereo not given) 2.1%
Cc1onc(C(=O)NN)c1-c1csc(COc2ccccc2)n1 3.32%
O=C(Nc1ccc(C(=O)NCc2ccccc2Cl)cc1)C1=CSCCO1 4.43%
N/C(Cc1ccc([N+](=O)[O-])cc1)=N\OC(=O)COc1ccc2ccccc2c1 6.36%

Reference: PubChem BioAssay AID743257 (The Scripps Research Institute Molecular Screening Center, 2014)
